# Assay outcomes from PubChem BioAssay.
# A selection: hits, their analogues and other compounds. The true share with any hit is near 5.3%.
# NALP3 yeast inh: NALP3 inflammasome inhibitors in reconstituted yeast, primary screen, luminescence, uHTS; Yeast reconstituted NLRP3/ASC/caspase-1, beta-gal luminescence, 24 h; inhibition, % at 10 µM; 330,000 tested, 0.39% active;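 active = inhibition of 50% or more; inactive = inhibition below 50%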;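 also: plate controls were induced DMSO wells for no effect and uninduced yeast grown without galactose for full effect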
# Beta cell apopt: inhibitors of cytokine-induced beta cell apoptosis, primary screen, luminescence; INS-1E cytokine-induced death, ATP luminescence, 48 h; percent of positive-control rescue, neutral wells zero; protection from apoptosis, % (concentration not given with the values); 300,000 tested, 0.8% active; AID 435005, 2010;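 active = Every replicate reaches about 75%, or at least half do and their mean reaches it too, limit read from the data; inconclusive = At least half of replicates reach the limit but their mean does not; inactive = Under half of replicates reach the limit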;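 also: 0% = cytokine-treated negative control wells and 100% = positive control rescue; higher means more ATP so stronger rescue from cytokine killing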
# T cruzi repl: inhibitors of intracellular T. cruzi growth, primary screen, luminescence, NIH3T3 host cells | T. cruzi beta-gal in NIH3T3, 90 h | inhibition, % (test concentration not listed) | 300,000 tested, 1.4% active | AID 1885, 2009;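 active = mean inhibition across valid replicates above about 55%, limit read from the data; inconclusive = mean below that limit but half or more replicates reach it; inactive = mean below it, under half of replicates reach it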;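 also: signal also drops with host cell toxicity which is not excluded here; 0% = plate median of DMSO wells and 100% = zero luminescence signal; higher percent means less beta-gal luminescence so fewer parasites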
#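 Test system: β-gal T. cruzi (Tulahuen C4) inside NIH/3T3 cells / Quantity: 5,000 cells/well / Measured by: luminescence from GalScreen with 0.05% NP40, read after 60 min / Medium: DMEM plus 2% FBS / Measure: parasite load inhibition, % / Reagent: Tulahuen C4 trypomastigotes, 5000/well / Schedule: co-culture of at least 90 h after 3 h attachment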
# Calb FLC: C. albicans growth inhibition with fluconazole, primary screen, CaCi-2 strain, Alamar Blue fluorescence; C. albicans CaCi-2 + fluconazole, 48 h; 300,000 tested, 0.57% active; growth inhibition, % (concentration not given with the values);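 active = growth inhibition above about 58% in most replicates, limit read from the data, passing the limit was not always enough; inconclusive = exactly half the replicates above a set limit; inactive = most replicates below a set limit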;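 also: all wells also contain fluconazole at 8 µg/ml as a sub-toxic cotreatment; 0% = median of DMSO wells and 100% = median of geldanamycin control wells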
# CSC inhib: cancer stem cell viability inhibitors, primary screen, luminescence; cancer stem cell-like cells viability; inhibition, % at 7.5 µM; 300,000 tested, 1.1% active; in the data active = inhibition above about 75%; inconclusive = no clear call, values can overlap the other calls; tested in HMLE shEcad cells
# Mdm2 MdmX PPI: inhibitors of human Mdm2-MdmX association, primary screen, cell-based, luminescence, split luciferase, SaOS-2, uHTS. AID 485346, 2010. inhibition, % at 8 µM. Protein Mdm4 (Homo sapiens) + E3 ubiquitin-protein ligase Mdm2 (Homo sapiens), …. 330,000 tested, 3% active. SaOS-2 split-luciferase Mdm2/MdmX complementation;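 active = inhibition of at least 50% at 8 µM in the primary screen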
# Target sequence (O15151 whole entry, looked up): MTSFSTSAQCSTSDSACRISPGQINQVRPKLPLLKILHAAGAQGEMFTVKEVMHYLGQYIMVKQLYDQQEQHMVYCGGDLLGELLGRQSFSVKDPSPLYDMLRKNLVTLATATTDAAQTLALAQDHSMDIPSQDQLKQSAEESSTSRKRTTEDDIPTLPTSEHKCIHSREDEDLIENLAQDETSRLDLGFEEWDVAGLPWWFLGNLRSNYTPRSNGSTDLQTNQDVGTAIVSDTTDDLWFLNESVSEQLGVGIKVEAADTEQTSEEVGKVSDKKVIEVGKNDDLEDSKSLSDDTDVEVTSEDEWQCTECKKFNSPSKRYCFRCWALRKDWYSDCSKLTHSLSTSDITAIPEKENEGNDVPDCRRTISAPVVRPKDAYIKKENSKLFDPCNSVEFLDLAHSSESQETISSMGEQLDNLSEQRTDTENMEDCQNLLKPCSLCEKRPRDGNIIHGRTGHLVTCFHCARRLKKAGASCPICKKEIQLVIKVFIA
# Target sequence (Q00987 whole entry, looked up): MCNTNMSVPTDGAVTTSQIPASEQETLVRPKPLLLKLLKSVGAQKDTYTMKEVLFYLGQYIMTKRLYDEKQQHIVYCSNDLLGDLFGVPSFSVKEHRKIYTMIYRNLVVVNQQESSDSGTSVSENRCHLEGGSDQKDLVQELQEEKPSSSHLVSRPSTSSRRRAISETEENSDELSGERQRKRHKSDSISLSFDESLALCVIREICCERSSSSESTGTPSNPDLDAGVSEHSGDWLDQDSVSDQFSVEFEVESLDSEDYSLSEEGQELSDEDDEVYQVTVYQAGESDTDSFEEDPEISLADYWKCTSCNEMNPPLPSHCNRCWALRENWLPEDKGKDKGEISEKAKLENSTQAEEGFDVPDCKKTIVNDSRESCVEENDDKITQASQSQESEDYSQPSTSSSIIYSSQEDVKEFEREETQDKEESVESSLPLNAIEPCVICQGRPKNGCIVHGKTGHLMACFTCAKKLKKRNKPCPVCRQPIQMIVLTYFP
# Mdm2 MdmX conf: Mdm2-MdmX complex disruptors, retested hits, confirmation, luminescence, single concentration. shares compounds with Mdm2 MdmX PPI. Mdm2-MdmX binding, luminescent assay. inhibition, % at 8 µM. 10,000 tested, 55% active. AID 489028, 2010; in the data active = inhibition above about 40%
# Full FLuc ctr: full-length luciferase signal inhibition, confirmation, counter-screen for Mdm2/MdmX interaction inhibitor project, cell-based, single concentration, SaOS-2 | shares compounds with Mdm2 MdmX PPI | SaOS-2 full-length luciferase counterscreen, luminescence | inhibition, % at 8 µM | 6,200 tested, 77% active | AID 504607, 2011;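 active = mean inhibition at 8 µM reaching about 37%, which flags the compound as non-specific, limit read from the data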;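 also: p53-null SaOS-2 cells with luciferase driven by a doxycycline-inducible promoter; compound on cells about two nights before reading with doxycycline added after day one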
# The depositor's hits bear a star; ? = inconclusive; / = no result shown.
SMILES,NALP3 yeast inh,Beta cell apopt,T cruzi repl,Calb FLC,CSC inhib,Mdm2 MdmX PPI,Mdm2 MdmX conf,Full FLuc ctr
CC(C)c1ccc(S(=O)(=O)/N=C2\C=C(NS(=O)(=O)c3ccccc3)C(=O)c3ccccc32)cc1,/,/,-8,38,-9,/,/,/
CC(C)(C)C1CCC2(CC1)C(C#N)=C(SCC(=O)Nc1ccccc1)NC(=O)C2C#N (centres undefined),1,45,-56,9,66,92*,75*,59*
CCCN1C2CCCC1CC(NC(=O)c1ccccc1OCC)C2 (centres undefined),5,/,-9,-11,-8,-22,/,/
COc1ccc(-c2nn(-c3ccccc3)cc2C(=O)NC2CCC(C)CC2)cc1 (centres undefined),20,10,29,6,-13,28,/,/
O=C(Nc1nc(-c2nc3ccccc3s2)cs1)c1ccco1,8,1,-12,-17,-5,73*,-15,/
Clc1ccc(SCCCN2CCCCC2)cc1,25,-13,22,-13,21,18,/,/
O=C(CSc1ccccc1)Nc1nnc(-c2ccco2)o1,6,/,-5,15,-9,24,/,/
Cc1ccc(-c2nc3ccccn3c2C=O)cc1,4,2,-8,59,-15,-23,/,/
COc1cc(OC)c(C#N)c(S(=O)(=O)Cc2ccccc2)c1,4,-3,13,/,3,1,/,/
O=C(Nc1ccccc1)Nc1nnc(CSCc2ccccc2Cl)s1,23,-2,25,7,/,85*,47*,66*
Cc1cc(C)cc(C(=O)OCC(=O)NCc2cccs2)c1,33,2,7,-24,-3,23,/,/
Cc1cccc(CSC2=NCCN2C(=O)C2CC2)c1,22,4,-6,-35,14,-4,/,/
O=C(NCCC1=CCCCC1)c1cnccn1,20,-5,-3,1,13,-35,/,/
COc1cccc(CCN2CCC(CNS(=O)(=O)c3cc(-c4cc(C)no4)ccc3C)CC2)c1,7,8,29,3,7,55*,50*,67*
Cc1cccc(Cn2nc(C(C)(C)C)cc2C(=O)Nc2ccc(F)cc2)c1,12,30,24,-3,70,87*,81*,31
CCn1c(=S)sc2c(=O)n(CC(=O)Nc3ccccc3C(F)(F)F)c(C)nc21,10,-1,5,-10,-9,53*,6,/
CCOc1cc(CNCCCN2CCOCC2)cc(Br)c1OCc1ccccc1Cl,27,17,80*,1,-5,92*,34,52*
CCOc1ccc2nc(COC(=O)c3cccs3)c(C(C)=O)[n+]([O-])c2c1,29,-3,-10,?,-23,9,/,/
CN1CCN(c2ccc(Nc3ccnc4cc(Cl)ccc34)cc2)CC1,16,11,60*,10,30,78*,40,51*
O=C1N=C(N2CCCC2)S/C1=C\C=C\c1ccccc1,27,-6,4,-8,2,59*,64*,152*
CCOC(=O)c1cnc(-n2nc(C)cc2C)nc1N(C)C,5,-1,-17,6,-6,-12,/,/
Cc1cc(Sc2nnc(N)s2)c2ccccc2n1,18,/,16,15,44,50*,36,15
Cc1cc(C)c(C#N)c(SCC(=O)c2ccc(Cl)cc2Cl)n1,16,10,75*,-4,42,74*,73*,70*
Cc1ccc(C(=O)Nc2nc(-c3ccccn3)cs2)s1,40,95*,/,/,43,58*,76*,35
C=CC[C@H](CC(=O)N(CCO)Cc1ccccc1)C(=O)N[C@H](COC(=O)[C@@H](CC=C)Cc1ccc(F)cc1)Cc1ccccc1,16,-9,/,/,-1,71*,27,/
SMILES,NALP3 yeast inh,Beta cell apopt,T cruzi repl,Calb FLC,CSC inhib,Mdm2 MdmX PPI,Mdm2 MdmX conf,Full FLuc ctr
COc1ccc(Nc2nc(-c3sc(C)nc3C)cs2)cc1,19,36,-17,-4,64,50*,45*,61*
Cc1ccc(N(C(=O)Cn2nnc(-c3ccc(C)o3)n2)C(C(=O)NC2CCCC2)c2ccncc2)cc1 (centres undefined),24,1,0,-9,/,55*,21,/
O=C(N[C@@H](Cc1ccccc1)C(=O)OCc1ccccc1)c1nc[nH]c1C(=O)N1CCN(c2ccccc2)CC1,15,-3,-9,-6,8,65*,-15,/
O=C(CCS(=O)(=O)Cc1ccccc1)Nc1nc2c(s1)CCCC2,14,-11,-6,7,47,56*,63*,61*
O=C(Nc1nc(-c2ccccn2)cs1)c1cccc(S(=O)(=O)N2CCOCC2)c1,5,68,/,/,35,77*,79*,33
CCc1ccc(C(=O)Cn2cnc3cc([N+](=O)[O-])ccc3c2=O)cc1,20,-5,46,19,-12,7,/,/
O=C(C1CC1)N1CCc2cc(Br)cc(S(=O)(=O)NCc3ccc4c(c3)OCO4)c21,17,4,0,4,-9,7,/,/
N#CCCn1cc(/C=N/O)c(-c2ccccc2)n1,-5,-7,/,/,-5,16,/,/
CCN(CC)c1ccc(/C=N/Nc2nc(C)cc(=O)[nH]2)c(O)c1,12,61,42,102*,17,64*,80*,22
CCOC(=O)c1cc2c(=O)n3ccccc3nc2n(CCOC)c1=NC(=O)C(C)(C)C,-11,-4,10,-3,-17,19,/,/
CCOC(=O)C1=C(COC(=O)CCc2ccc(F)cc2)NC(=O)NC1C (centres undefined),4,6,/,/,-13,0,/,/
c1cc2c(cc1C1=NNC(=NC3CC3)SC1)OCCO2,19,35,0,21,28,92*,86*,56*
